Screening results as filed in PubChem BioAssay.
T cruzi HTS – blocks T. cruzi growth inside host cells | intracellular Trypanosoma cruzi in host cells, plate reader | activity score (inhibition), % at 5.01 µM | 4.9% of 22,000 active; in the data active = activity score above about 55%;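 note: parasites and compound incubated about four days before reading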
YB-1 expr inh – YB-1 expression inhibition; delta delta Cp (YB-1 minus CDIP) (test concentration not listed); 0.37% of 30,000 active; U2OS, qRT-PCR YB-1 vs CDIP delta delta Cp, 16 h; hits give high values; zero = DMSO, each unit about twofold;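 active = delta delta Cp rounded down to an integer at or above 3, about 3 SD of DMSO wells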;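 note: higher means less YB-1 transcript or more CDIP transcript relative to DMSO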
INS-1E ATP HTS – INS-1E beta cell protection from cytokine death. INS-1E cytokine-induced death, ATP luminescence, 48 h; normalised: neutral wells 0, positive control 100. protection from cytokine-induced ATP loss, % at 10 µM. 0.1% of 20,000 active;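 active = mean replicate protection from cytokine-induced ATP loss at least 50% and at least 75% of replicates each reaching 50%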
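Assay system: INS-1E rat insulinoma cells. Amount: 8000 cells per well. Medium: phenol-red-free RPMI with 5% fetal bovine serum. Reagent: IL-1β, TNF-α and IFN-γ cytokine mix. Doses: one compound concentration, pin transfer. Schedule: 48 h co-treatment, 10 min post-lysis read. Detection: CellTiter-Glo luminescence measuring cellular ATP.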
Each line names hits and unclear results; the compound was inactive in the other large screens. Only a selection was taken, and hits are over-represented in it overall.

C[C@@H]1CN([C@H](C)CO)C(=O)c2cccc(NC(=O)Nc3ccccc3)c2O[C@H]1CN(C)Cc1ccc(C(F)(F)F)cc1	none
COc1ccc(NC(=O)N(C)C[C@@H]2Oc3ncc(C#CC(C)(C)O)cc3C(=O)N([C@H](C)CO)C[C@@H]2C)cc1	none (no result: INS-1E ATP HTS)
C[C@@H]1CN([C@H](C)CO)C(=O)c2cccc(NC(=O)Nc3ccc(C(F)(F)F)cc3)c2O[C@@H]1CN(C)C(=O)NC1CCCCC1	T cruzi HTS 82
C[C@H]1CN([C@@H](C)CO)C(=O)CCCn2cc(nn2)CO[C@H]1CN(C)S(=O)(=O)c1cccc(C#N)c1	none (no result: INS-1E ATP HTS)
C[C@H](CO)N1C[C@H](C)[C@H](CN(C)C(=O)Nc2ccccc2)Oc2ncc(C#Cc3ccccc3)cc2C1=O	none (no result: INS-1E ATP HTS)
C[C@@H]1CN([C@@H](C)CO)C(=O)c2cccc(NS(=O)(=O)c3ccc(Cl)cc3)c2O[C@@H]1CN(C)S(=O)(=O)c1cccs1	none
COc1ccc(S(=O)(=O)Nc2ccc3c(c2)C(=O)N([C@@H](C)CO)C[C@@H](C)[C@@H](CN(C)Cc2ccc(Cl)c(Cl)c2)O3)cc1	none
C[C@H](CO)N1C[C@H](C)[C@H](CN(C)S(=O)(=O)c2cccc(F)c2)Oc2ncc(C#Cc3cccc(F)c3)cc2C1=O	none (no result: INS-1E ATP HTS)
C[C@@H]1CCCCO[C@H](CN(C)Cc2ccccc2)[C@@H](C)CN([C@H](C)CO)C(=O)c2cc(NC(=O)Nc3ccccc3)ccc2O1	none
Cc1ccc(S(=O)(=O)Nc2ccc3c(c2)CC(=O)N([C@H](C)CO)C[C@@H](C)[C@H](CN(C)C(=O)Nc2c(C)noc2C)O3)cc1	none
C[C@H](CO)N1C[C@H](C)[C@H](CN(C)C(=O)Nc2ccc(F)cc2)Oc2c(NC(=O)Nc3ccccc3)cccc2C1=O	none
COc1ccc(NC(=O)Nc2ccc3c(c2)CC(=O)N([C@@H](C)CO)C[C@H](C)[C@@H](CN(C)Cc2ccc(C(F)(F)F)cc2)O3)cc1	T cruzi HTS 74
C[C@H](CO)N1C[C@H](C)[C@H](CN(C)CC2CC2)Oc2c(NC(=O)c3ccncc3)cccc2C1=O	none
C[C@@H]1CN([C@@H](C)CO)C(=O)c2cc(NC(=O)C3CCCCC3)ccc2O[C@H]1CN(C)Cc1ccc(Cl)c(Cl)c1	none
COc1ccc(/C=C/C(=O)O[C@H]2[C@H](O[C@H]3[C@@H]4C=CO[C@@H](O[C@@H]5O[C@H](CO)[C@@H](O)[C@H](O)[C@H]5O)[C@@H]4[C@@]4(CO)O[C@@H]34)O[C@@H](C)[C@H](O)[C@H]2OC(C)=O)cc1	YB-1 expr inh 10.3 (no result: T cruzi HTS, INS-1E ATP HTS)
C[C@H](CO)N1C[C@H](C)[C@H](CN(C)CC2CCCCC2)Oc2ccc(NC(=O)Nc3ccccc3)cc2CC1=O	none
CNC[C@H]1OCCCC[C@@H](C)Oc2ccc(NS(=O)(=O)c3ccc(OC)cc3)cc2C(=O)N([C@H](C)CO)C[C@@H]1C	none
C[C@H]1CN([C@@H](C)CO)C(=O)Cc2cc(NC(=O)CCC(F)(F)F)ccc2O[C@@H]1CN(C)Cc1ccc(-c2ccccc2)cc1	T cruzi HTS 60
C[C@H]1CN([C@@H](C)CO)C(=O)Cc2cc(N(C)C)ccc2O[C@@H]1CN(C)Cc1ccc(C(F)(F)F)cc1	T cruzi HTS 73.8
C[C@H](CO)N1C[C@H](C)[C@H](CN(C)S(=O)(=O)c2cn(C)cn2)Oc2ccc(NC(=O)CCCN(C)C)cc2C1=O	none (no result: INS-1E ATP HTS)
COc1ccc(S(=O)(=O)Nc2ccc3c(c2)C(=O)N([C@H](C)CO)C[C@H](C)[C@H](CN(C)Cc2ccc(Cl)c(Cl)c2)O3)cc1	none
COc1cc(Br)c(/C=N/NC(=O)CCCCCCC(=O)Nc2ccccc2O)cc1OC	none
C[C@@H]1CCCCO[C@@H](CN(C)C(=O)Nc2ccc(C(F)(F)F)cc2)[C@@H](C)CN([C@H](C)CO)C(=O)c2cc(NC(=O)CCC(F)(F)F)ccc2O1	none
C[C@H]1CN([C@@H](C)CO)C(=O)c2cccc(NC(=O)c3ccncc3)c2O[C@H]1CN(C)Cc1ccc2c(c1)OCO2	T cruzi HTS 62
C[C@@H]1CCCCO[C@@H](CN(C)C(=O)Nc2ccc(F)cc2)[C@@H](C)CN([C@H](C)CO)C(=O)c2cc(NC(=O)Nc3ccc4c(c3)OCO4)ccc2O1	none
C[C@H](CO)N1C[C@H](C)[C@H](CN(C)C(=O)NC2CCCCC2)Oc2ncc(C#Cc3ccccc3)cc2C1=O	none (no result: INS-1E ATP HTS)
C[C@@H]1CN([C@H](C)CO)C(=O)c2cccc(NC(=O)c3ccncc3)c2O[C@H]1CN(C)Cc1ccc(Oc2ccccc2)cc1	T cruzi HTS 85
C[C@H](CO)N1C[C@H](C)[C@H](CN(C)C(=O)Nc2ccccc2)Oc2c(NC(=O)Nc3ccc(F)cc3)cccc2C1=O	YB-1 expr inh 3.05
COc1ccc(C#Cc2cnc3c(c2)C(=O)N([C@H](C)CO)C[C@H](C)[C@H](CN(C)S(=O)(=O)c2ccc(C)cc2)O3)cc1OC	none (no result: INS-1E ATP HTS)
CC1(C)COC(CCC/C=N/NC(=O)CCCCCCC(=O)Nc2ccccc2O)OC1	none
C[C@H]1CN([C@@H](C)CO)C(=O)Cc2cc(NC(=O)Nc3cccc4ccccc34)ccc2O[C@H]1CN(C)Cc1ccc(Oc2ccccc2)cc1	none
